In brackets after ≈: the same amount, converted by molar mass. Activity calls are given as the source filed them. The calls are words filed in the database; no cut-off is given here.
What was measured:
[1] = tested on: Vero; experiment: Selectivity index, ratio of IC50 for green monkey Vero cells over IC50 for human HeLa cells; assay type: functional
In short: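 Selectivity index is the Vero IC50 divided by the HeLa IC50. Both IC50s come from the 48 h MTT assay, each from linear-regression dose-effect curves.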

[2] = tested on: Vero; experiment: Cytotoxicity against african green monkey Vero cells after 48 hrs by MTT assay; assay type: cell-based; conditions: Chlorocebus sabaeus
In short: (§1)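 MTT colorimetric assay. HeLa (ATCC CCL-2) and Vero (ATCC CCL-81) cells were grown in MEM with 10% FBS at 37 °C, 5% CO2, then seeded at 1.5×10^4 (HeLa) or 1.25×10^4 (Vero) cells/well. Compound dilutions were added after 24 h and incubated 48 h more. Cell controls had 0.05% DMSO; vincristine was the reference. IC50 came from linear-regression dose-effect curves, mean ± S.E.M. of at least four dilutions in quadruplicate.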

[3] = tested on: HeLa; experiment: Cytotoxicity against human HeLa cells after 48 hrs by MTT assay; assay type: functional, cell-based; in short: as §1
[4] = tested on: Trichophyton rubrum; experiment: Antifungal activity against Trichophyton rubrum ATCC 28188 after 6 days by CLSI M38-A assay; conditions: ATCC 28188, 6 days
[5] = tested on: Candida albicans; experiment: Antifungal activity against Candida albicans ATCC 10231 at 100 ug/mL after 24 hrs by AFSTEUCAST assay; assay type: functional, organism-based
[6] = tested on: Trichophyton mentagrophytes; experiment: Antifungal activity against Trichophyton mentagrophytes ATCC 24198 after 6 days by CLSI M38-A assay; conditions: ATCC 24198, 6 days
[7] = tested on: Candida parapsilosis; experiment: Antifungal activity against Candida parapsilosis ATCC 22019 at 100 ug/mL after 24 hrs by AFSTEUCAST assay; assay type: functional, organism-based
[8] = tested on: Fusarium oxysporum; experiment: Antifungal activity against Fusarium oxysporum ATCC 48112 after 48 hrs by CLSI M38-A assay; conditions: ATCC 48112, 48 h
[9] = tested on: SNU1; experiment: Cytotoxicity against human SNU1 cells; assay type: functional, cell-based
[10] = tested on: Pichia kudriavzevii; experiment: Antifungal activity against Candida krusei ATCC 6258 at 100 ug/mL after 24 hrs by AFSTEUCAST assay; assay type: functional, organism-based
[11] = tested on: P388; experiment: Cytotoxicity against mouse P388 cells; assay type: functional, cell-based
[12] = tested on: B16; experiment: Cytotoxicity against mouse B16 cells; assay type: functional, cell-based
[13] = tested on: Aspergillus fumigatus; experiment: Antifungal activity against Aspergillus fumigatus ATCC 204305 after 48 hrs by CLSI M38-A assay; conditions: ATCC 204305, 48 h
[14] = tested on: Candida tropicalis; experiment: Antifungal activity against Candida tropicalis CECT 11901 at 100 ug/mL after 24 hrs by AFSTEUCAST assay; assay type: functional, organism-based
[15] = tested on: Candida albicans; experiment: Antifungal activity against Candida albicans ATCC 10231 at 12.5 ug/mL after 24 hrs by AFSTEUCAST assay; assay type: functional, organism-based
[16] = tested on: Aspergillus terreus; experiment: Antifungal activity against Aspergillus terreus CDC 317 at 100 ug/mL after 48 hrs by CLSI M38-A assay
[17] = tested on: Aspergillus flavus; experiment: Antifungal activity against Aspergillus flavus ATCC 204304 at 100 ug/mL after 48 hrs by CLSI M38-A assay
[18] = tested on: Pichia kudriavzevii; experiment: Antifungal activity against Candida krusei ATCC 6258 at 6.25 ug/mL after 24 hrs by AFSTEUCAST assay; assay type: functional, organism-based
[19] = tested on: Human alphaherpesvirus 1; experiment: Antiviral activity against HSV1 infected in Vero cells assessed reduction factor at 12.5 ug/ml after 36 hrs by end-point titration technique relative to control; assay type: functional
In short: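 HSV-1 (CDC) end-point titration on Vero cells. Two-fold compound dilutions were mixed with one infection dose of virus (TCID50/0.1 mL) for 0.5 h at 37 °C. The mixture was added to confluent monolayers and incubated 36 h at 37 °C, 5% CO2. Reduction factor is the virus titer without compound divided by the titer with compound.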

[20] = tested on: Candida parapsilosis; experiment: Antifungal activity against Candida parapsilosis ATCC 22019 at 6.25 ug/mL after 24 hrs by AFSTEUCAST assay; assay type: functional, organism-based
[21] = tested on: Candida tropicalis; experiment: Antifungal activity against Candida tropicalis CECT 11901 at 12.5 ug/mL after 24 hrs by AFSTEUCAST assay; assay type: functional, organism-based
[22] = tested on: KB; experiment: Cytotoxicity against human KB cells; assay type: functional; conditions: read-out: ED50 (the source's name)

MIC [4] [µg/mL] | MIC [6] [µg/mL] | MIC [8] [µg/mL] | MIC [13] [µg/mL] | Structure (SMILES) | Selectivity Index [1] | IC50 [2] [µg/mL] | IC50 [3] [µg/mL] | Activity [5] | Activity [7] | Activity [10] | Activity [14] | further results
0.62 | 1.24 | 19.8 | 79.4 | C=C1CC[C@H]2C(C)(C)CCC[C@]2(C)[C@H]1C/C=C(\C=O)CC=O (mixture of isomers) [LABDADIENEDIAL] | 0.67 | 13.1 | 19.5 | Active | Active | Active | Active | Activity [15]: Active; Activity [16]: inactive; Activity [17]: inactive; Activity [18]: Active; Activity [19]: 100; IC50 [9]: 12 µg/mL; IC50 [11]: 4.1 µg/mL; IC50 [12]: 41.2 µg/mL; Activity [20]: Active; Activity [21]: Active; EC50 [22]: 40 µg/mL
> 100 | > 100 | > 100 | > 100 | C=C1CC[C@H]2C(C)(C)CCC[C@]2(C)[C@H]1C/C=C(/CC(=O)O)C(=O)O | 0.46 | 39 (≈ 117 µM) | 84.5 (≈ 253 µM) | inactive | inactive | inactive | inactive | –
50 (≈ 161 µM) | 39.7 (≈ 127 µM) | > 100 | 50 (≈ 161 µM) | CON(C)C(=O)C[C@H]1[C@@]2(C)CCCC(C)(C)[C@@H]2CC[C@]1(C)O [WEINREB'S AMIDE] | 1.23 | 82 (≈ 263 µM) | 66.8 (≈ 214 µM) | inactive | inactive | inactive | inactive | Activity [16]: inactive; Activity [17]: inactive
> 100 | > 100 | > 100 | > 100 | C=C1CC[C@H]2C(C)(C)CCC[C@]2(C)[C@H]1C/C=C(/CC(=O)OC)C(=O)OC | 2.32 | 33.7 (≈ 93 µM) | 14.5 (≈ 40 µM) | inactive | inactive | inactive | inactive | –

Further lines, the compound ahead of its results:

Structure (SMILES) | MIC [4] [µg/mL] | MIC [6] [µg/mL] | MIC [8] [µg/mL] | MIC [13] [µg/mL] | Selectivity Index [1] | IC50 [2] [µg/mL] | IC50 [3] [µg/mL] | Activity [5] | Activity [7] | Activity [10] | Activity [14] | further results
CC[C@]1(O)C[C@H]2CN(CCc3c([nH]c4ccccc34)[C@@](C(=O)OC)(c3cc4c(cc3OC)N(C=O)[C@H]3[C@@](O)(C(=O)OC)[C@H](OC(C)=O)[C@]5(CC)C=CCN6CC[C@]43[C@@H]65)C2)C1 [VINCRISTINE] | – | – | – | – | 22 | 1.1 (≈ 1.33 µM) | 0.05 (≈ 0.0606 µM) | – | – | – | – | –
C=C1CCC2C(C)(C)CCC[C@]2(C)[C@H]1CC=O (stereo not given in full) | 31.5 (≈ 134 µM) | 31.5 (≈ 134 µM) | > 100 | > 100 | 4.11 | 10.7 (≈ 45.7 µM) | 2.6 (≈ 11.1 µM) | inactive | inactive | inactive | inactive | IC50 [9]: 3.9 µg/mL (≈ 16.6 µM); IC50 [11]: 0.16 µg/mL (≈ 0.683 µM); IC50 [12]: 30.8 µg/mL (≈ 131 µM)
C=C1CC[C@H]2C(C)(C)CCC[C@]2(C)[C@H]1C/C=C(\CO)CCO | > 100 | > 100 | > 100 | > 100 | 0.42 | 38 (≈ 124 µM) | 91 (≈ 297 µM) | inactive | inactive | inactive | inactive | –
CCC(C)n1ncn(-c2ccc(N3CCN(c4ccc(OCC5COC(Cn6cncn6)(c6ccc(Cl)cc6Cl)O5)cc4)CC3)cc2)c1=O (stereo not given) [ITRACONAZOLE] | – | – | – | 0.17 (≈ 0.241 µM) | – | – | – | – | – | – | – | –
C=C1CC[C@H]2C(C)(C)CCC[C@]2(C)[C@H]1CC(=O)N(C)OC | 50 (≈ 170 µM) | 19.8 (≈ 67.5 µM) | > 100 | > 100 | 2.69 | 31.5 (≈ 107 µM) | 11.7 (≈ 39.9 µM) | inactive | inactive | inactive | inactive | –
C[C@@H]1[C@H](O)[C@@H](C)/C=C/C=C/C=C/C=C/C=C/C=C/C=C/[C@H](O[C@@H]2O[C@H](C)[C@@H](O)[C@H](N)[C@@H]2O)C[C@@H]2O[C@](O)(C[C@@H](O)C[C@@H](O)[C@H](O)CC[C@@H](O)C[C@@H](O)CC(=O)O[C@H]1C)C[C@H](O)[C@H]2C(=O)O [AMPHOTERICIN B] | – | – | – | 2 (≈ 2.16 µM) | – | – | – | – | – | – | – | –
CN(C/C=C/C#CC(C)(C)C)Cc1cccc2ccccc12 [TERBINAFINE] | < 0.078 | 0.0312 (≈ 0.107 µM) | – | – | – | – | – | – | – | – | – | –
